Calls of active or inactive are those of the source. No cut-off for these calls is given here.
Columns and labels:
HL-60 [1] = assay: Induction of apoptosis in human HL60 cells assessed as morphological changes after 12 hrs by Hoechst 33258 staining based fluorescence microscopy; format: functional, cell-based
Outline: (§1)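 HL-60 cells were treated for 12 h at 10–30 µM, with 10 µM etoposide as positive control. Cells were fixed in 3% paraformaldehyde for 10 min, then stained with 10 µg/mL Hoechst 33258 for 30 min at 37 °C. Nuclei with condensed or fragmented chromatin were scored as apoptotic, counting ≥500 cells per sample, in triplicate.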

HL-60 [2] = assay: Induction of apoptosis in human HL60 cells at 30 uM after 12 hrs by Hoechst 33258 staining based fluorescence microscopy; format: functional; outline: as §1
HL-60 [3] = assay: Induction of apoptosis in human HL60 cells assessed as induction of DNA cleavage at 10 uM after 12 hrs by gel electrophoresis; format: functional, cell-based
Outline: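 HL-60 cells (1×10^6) were lysed in Tris pH 8.0/EDTA/0.5% SDS with RNase A for 1 h at 37 °C, then proteinase K for 2 h at 50 °C. DNA was phenol-chloroform extracted and run on 2% agarose with ethidium bromide staining. The legend gives 24 h treatment while the text gives 12 h.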

HL-60 [4] = assay: Induction of apoptosis in human HL60 cells assessed as induction of PARP1 cleavage after 24 hrs by Western blot; format: functional, cell-based
Outline: (§2)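 About 7×10^5 exponentially growing HL-60 cells were treated at 37 °C for 6 or 24 h. Lysates in Hepes/NaCl/NP-40 buffer with protease inhibitors were cleared at 10 000g. 50 µg protein was run on 7.5% SDS-PAGE and probed with anti-PARP-1 (1:1000), with ECL detection. The 85 kDa fragment versus the 116 kDa intact band was the apoptosis marker.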

HL-60 [5] = assay: Induction of apoptosis in human HL60 cells assessed as morphological changes at 30 uM after 12 hrs by Hoechst 33258 staining based fluorescence microscopy; format: functional, cell-based; outline: as §1
HL-60 [6] = assay: Cytotoxicity against human HL60 cells after 72 hrs by MTT assay; format: functional, cell-based; details: HL-60, 72 h
Outline: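 HL-60 cells kept in RPMI-1640 with 10% heat-inactivated FBS at 37 °C and 5% CO2, resuspended in fresh medium 24 h before treatment. Cells at 1×10^4/well were exposed continuously to a concentration series for 72 h at 37 °C, with final DMSO ≤0.5%. Read-out was MTT reduction at OD 570 nm as % of DMSO control. IC50 was curve-fitted for each experiment; points were triplicates.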

HL-60 [7] = assay: Induction of apoptosis in human HL60 cells assessed as cytochrome release at 10 uM by Western blot; format: functional, cell-based
Outline: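 Exponentially growing HL-60 cells were treated for 6 h. The cytosolic fraction was obtained by hypotonic sucrose-buffer swelling on ice, needle lysis, a 1000g spin, then 105 000g for 45 min at 4 °C. 50 µg cytosolic protein was run on SDS/15% PAGE and immunoblotted with anti-cytochrome c (1:250), with ECL detection.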

HL-60 [8] = assay: Induction of apoptosis in human HL60 cells assessed as fold increase in caspase 3 activation at 30 uM relative to control; format: functional
Outline: (§3)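 HL-60 cells were exposed for 12 h to 1–30 µM. Lysates were made in Hepes pH 7.4/DTT/CHAPS buffer and protein was measured by Bradford. About 20 µg protein was incubated at 37 °C with DEVD-pNA (caspase-3) or IETD-pNA (caspase-8). Net A405 increase was expressed as fold over untreated control, in duplicate.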

HL-60 [9] = assay: Induction of apoptosis in human HL60 cells assessed as fold increase in caspase 8 activation at 10 uM relative to control; format: functional; outline: as §3
HL-60 [10] = assay: Induction of apoptosis in human HL60 cells assessed as induction of PARP1 cleavage after 6 hrs by Western blot; format: functional, cell-based; outline: as §2

SMILES	Activity (HL-60 [1])	Activity (HL-60 [2])	Activity (HL-60 [3])	Activity (HL-60 [4])	Activity (HL-60 [5])	IC50 (HL-60 [6])	Activity (HL-60 [7])	fold change (FC) (HL-60 [8])	fold change (FC) (HL-60 [9])	Activity (HL-60 [10])
COc1c(-c2ccc(O)cc2)oc2c(C)c(O)c(C)c(O)c2c1=O	Dose-dependent effect	26.6%	Active	Active	Active	7.4 µM	Active	–	–	–
COc1ccc(-c2oc3c(C)c(O)c(C)c(O)c3c(=O)c2OC)cc1	Dose-dependent effect	47.8%	Active	Active	Active	1.7 µM	Active	1.9	3.7	Active

Reference: ChEMBL document CHEMBL1151161, “Isolation from Eucalyptus occidentalis and identification of a new kaempferol derivative that induces apoptosis in human myeloid leukemia cells” (J Nat Prod, 2004)
